Tn7 DDE FP: disrupts Tn7 cyclic peptide binding to fibrin D-Dimer-E complex | P02675 | FP displacement of FITC-Tn7 peptide from fibrin DD(E); 0% = median of compound wells per plate | inhibition, % at 8.3 µM | 370,000 tested, 0.13% active | AID 720508;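 active = inhibition above the mean of compounds falling within the control limits plus 3 SD of them, cut at about 14% in these data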
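Also added: labelled Tn7 tracer, 0.1 µM; Assay system: human fibrin DD(E) protein; Amount: 2 µM fibrin DD(E); Schedule: 10 min compound pre-incubation, 3 h probe incubation at room temperature; Repeats: one replicate per compound; Read-out basis: percent inhibition; Measured by: fluorescence polarization of the labelled Tn7 tracer.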
Tn6 DDE FP: disrupts Tn6 cyclic peptide binding to fibrin D-Dimer-E complex | 370,000 tested, 0.21% active | P02675 | AID 720509 | inhibition, % at 8.3 µM | Fibrin DD(E) TRITC-Tn6 fluorescence polarization displacement;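 active = inhibition above a per-campaign cutoff: mean of compounds within control limits plus 3 SD, cut at about 15% in these data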
TCR CD3 inh: inhibitors of human TCR-CD3 interaction; TAMRA-labeled TCR probe fluorescence, biochemical; inhibition, % at 9.4 µM; 360,000 tested, 0.37% active;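 also: recombinant mutant TCR 2C K166C tagged with TAMRA read by polarization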
mABHD4 FP: inhibitors of mouse ABHD4; Q8VD66; purified mABHD4, FP-Rh probe fluorescence polarization; inhibition, % at 8.92 µM; 370,000 tested, 0.54% active; AID 720543;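 active = inhibition exceeding the mean over every tested compound plus 3 SD, cut at about 30% in these data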
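Test system: mABHD4 protein | Buffer or medium: HEPES pH 7.0 buffer, 150 mM NaCl, 0.01% Pluronic F-127 | Probe or stimulus: FP-Rh fluorescent activity-based probe, added after compound pre-incubation | Timing: Pre-incubation 45 min, probe exposure 60 min, at 25 °C | Technique: Fluorescence polarization, excitation 525 nm, emission 598 nm, BODIPY TMR filters | Repeats: Single well per compound (singlicate)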
HTRA1 inh: HTRA1 (human) protease inhibition | Q92743 | recombinant HTRA1, FP-rhodamine activity-based probe, fluorescence polarization | inhibition, % at 5.96 µM | 340,000 tested, 0.5% active | AID 504803; in the data active = inhibition above about 36%
Target sequence (Q92743 whole entry, looked up): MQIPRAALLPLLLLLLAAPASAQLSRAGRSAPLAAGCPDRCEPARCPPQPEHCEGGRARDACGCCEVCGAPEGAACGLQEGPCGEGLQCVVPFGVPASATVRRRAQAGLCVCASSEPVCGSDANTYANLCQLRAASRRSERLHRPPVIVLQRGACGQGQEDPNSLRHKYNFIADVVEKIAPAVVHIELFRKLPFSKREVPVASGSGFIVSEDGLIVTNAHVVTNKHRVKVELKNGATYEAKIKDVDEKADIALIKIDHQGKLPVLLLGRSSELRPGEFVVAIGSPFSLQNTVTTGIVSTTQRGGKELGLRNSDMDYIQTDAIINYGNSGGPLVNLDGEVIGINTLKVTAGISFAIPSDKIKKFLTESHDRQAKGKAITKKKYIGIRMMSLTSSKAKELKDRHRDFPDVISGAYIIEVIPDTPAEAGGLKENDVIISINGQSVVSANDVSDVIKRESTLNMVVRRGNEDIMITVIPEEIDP
HTRA1 conf: HTRA1 (human) inhibition, confirmation | recombinant HTRA1, FP-rhodamine activity-based probe, fluorescence polarization | shares compounds with HTRA1 inh | 1,600 tested, 66% active | inhibition, % at 5.96 µM | AID 540248;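 active = mean inhibition over three repeats above a set limit taken from the earlier primary screen, cut at about 37% in these data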;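 also: inhibitors block probe binding so polarization drops and inhibition rises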
BSA TAMRA ctr: interferes with TAMRA-BSA probe, flagging TCR-CD3 hits | inhibition, % at 9.4 µM | TAMRA-labeled BSA probe fluorescence counterscreen | shares compounds with TCR CD3 inh | 1,200 tested, 10% active; in the data active = inhibition above about 23%
TCR-CD3 conf: confirmation of human TCR-CD3 interaction inhibitors; shares compounds with TCR CD3 inh; TAMRA-labeled TCR probe fluorescence binding assay; inhibition, % at 9.4 µM; 1,200 tested, 48% active
Hits are given with their value; i = inactive; nt = no result given; + = active, no number. Hits are enriched below; roughly 1.3% of the tested compounds scored in any of these assays. Rule as the data show it, unless noted: active = inhibition above about 19%; inactive = the rest.

SMILES	Tn7 DDE FP	Tn6 DDE FP	TCR CD3 inh	mABHD4 FP	HTRA1 inh	HTRA1 conf	others
CCO/C=C1/C(=O)N(C)C(=O)c2cc(OC)ccc21	i	i	i	i	i	nt
O=c1cc(CN2CCN(Cc3ccccc3)CC2)c2ccc(O)c(O)c2o1	i	i	i	i	60.8	69.6
COc1ccc(NC(=O)NNC(=O)c2cc(C3CC3)nc3ccccc23)c(OC)c1	i	i	i	i	i	nt
O=C(/C=C/c1ccc(O)c(O)c1)c1ccc(S(=O)(=O)N2CCCCCC2)cc1	i	i	i	i	54.5	55.9
Fc1ccc(NC(=S)NNc2ncc(C(F)(F)F)cc2Cl)c(F)c1	i	i	i	i	46.0	69.2
O=C(/C=C/c1cccs1)NC(=S)NNC(=O)c1ccccc1O	i	i	i	i	48.1	57.5
O=C(N/N=C/c1ccc(O)cc1O)c1ccc(CN2C(=O)c3cccc4cccc2c34)cc1	i	i	27.4	i	37.5	i	BSA TAMRA ctr=i;TCR-CD3 conf=29.9
COc1ccc(/C=N/N2C(=O)CSC2=S)cc1	i	i	i	i	i	nt
COc1ccc(-c2nn(-c3ccccc3)cc2/C=N/N2C(=O)CSC2=S)cc1	i	i	i	i	67.9	53.3
O=C(NC(=S)Nc1cccc(S(=O)(=O)NC2=NCCC2)c1)c1cc(-c2ccco2)nc2ccccc12	i	i	i	i	i	nt
CC(C)(C)n1ncc2c(=O)n(Cc3cc(F)c(Cl)cc3Cl)cnc21	i	i	i	i	i	nt
Cc1cc(N=Nc2ccccc2)c(NCC(O)C(O)C(O)CO)cc1C (stereo unspecified)	i	i	i	i	44.8	38.5
Cc1ccc(NC(=S)NNc2ncc(C(F)(F)F)cc2Cl)cc1	i	i	i	i	37.7	i
COc1cc(OC)cc(C(C)c2ccc(-c3ccccc3)cc2)c1 (stereo unspecified)	i	i	nt	i	nt	nt
CCCn1c(SCC(=O)Nc2sc(C)c(C)c2C(=O)OCC)nc2c1c(=O)n(C)c(=O)n2C	i	i	i	i	i	nt
Cc1cc(C)c(NS(=O)(=O)c2ccccc2)c(C)n1	i	i	i	i	i	nt
O=C(CCNC(=O)c1ccco1)Nc1ccc(C(F)(F)F)cc1	i	i	i	i	i	nt
C=CCOC(=O)C1=C[C@H](c2ccc(Br)cc2)[C@@H](CCCO)[C@H](OCC)O1	i	i	i	i	i	nt
COc1cccc(C2Nc3c(F)cc(Br)cc3C3C=CCC32)c1OC (stereo unspecified)	i	i	i	i	44.0	i
CC(C)NC(=S)N/N=C/c1cc(Br)ccc1O	i	i	i	i	37.2	49.0
NS(=O)(=O)c1ccc(CCNC(=O)CNC(=O)c2ccc(Br)o2)cc1	nt	nt	nt	nt	i	nt
COc1ccc(OC)c2[nH]c(C(=O)N/N=C/c3ccccc3O)cc12	i	i	i	i	53.9	i
CN(C)C1CCN(Cc2cc(COCc3ccccc3)c3cccnc3c2O)C1 (stereo unspecified)	nt	nt	nt	nt	53.7	76.2
COc1cccc2c1NC(C(=O)O)C1CC=CC21 (stereo unspecified)	nt	nt	nt	nt	61.9	60.7
Oc1c(CN2CCCCC2)cc(COCc2ccccc2)c2cccnc12	i	i	i	i	64.5	72.4
SMILES	Tn7 DDE FP	Tn6 DDE FP	TCR CD3 inh	mABHD4 FP	HTRA1 inh	HTRA1 conf	others
COC(C[C@H](O)C[C@@H](O)COCc1ccccc1)OC	i	i	i	i	i	nt
COc1cccc(N2CCN(CC(=O)Nc3ccccc3C(=O)NCCc3ccccc3)CC2)c1	i	i	i	i	i	nt
Oc1ccc(/C=N/N2CCN(C3c4ccccc4-c4ccccc43)CC2)cc1O	i	i	i	i	37.6	+
CCC(=O)N(Cc1cc2c(C)cc(C)cc2[nH]c1=O)C1CCCCC1	i	i	i	i	i	nt
O=C(N/N=C/c1ccc[nH]1)c1cccnc1	i	i	i	i	i	nt
Cc1ccc(C(C)NC(=O)c2c(-c3ccccc3)noc2C)cc1C (stereo unspecified)	i	i	i	i	i	nt
[N-]=[N+]=CC(=O)c1ccnc(C(=O)C=[N+]=[N-])c1	i	i	i	i	i	nt
CCOC(=O)N1CCN(C(=O)C[C@@H]2C[C@@]3(C(=O)OC)CCCCC=C3N(CCc3ccc(OC)c(OC)c3)C2=O)CC1	i	i	i	i	nt	nt
CCOc1cc(NCc2ccccc2)c2ncn(C(C)C)c2c1	i	i	i	i	i	nt
c1cc2c3c(cccc3c1)NC1(CCCCCC1)N2	i	i	i	i	39.2	51.2
C/C(=N\NC(=O)CSc1nc2ccccc2o1)c1cccc(O)c1	i	i	i	i	50.9	i
Nc1nonc1-c1nc2ccccc2n1CC(=O)N/N=C/c1ccc(-c2cccc(C(=O)O)c2)o1	i	i	i	i	i	nt
CCOC(=O)c1sc(NC(=O)CSc2nnc(C(C)C)n2CC)nc1C	i	i	i	i	i	nt
c1ccc2cc(-c3cc4ccccn4c3)ccc2c1	i	i	i	i	39.4	i
O=C1CCC/C=C\C[C@@H](CC(=O)N(CCO)Cc2ccccc2)C(=O)N[C@H](Cc2c[nH]c3ccccc23)CO1	i	i	i	i	i	nt
O=C(O/N=C1/CCSc2ccccc21)c1ccccc1	i	i	i	i	i	nt
FC(F)(F)c1cnc(NNC(=S)Nc2ccc(Cl)cc2)c(Cl)c1	i	i	i	i	49.2	53.5
Cc1nn(-c2cc(N3CCNCC3)ccc2[N+](=O)[O-])c(=O)c2ccccc12	i	i	i	i	i	nt
CCC1=Nc2cc(C(=O)N3CCCCC3)ccc2Sc2ccc(C)cc21	i	i	i	i	i	nt
COc1ccc(NC(C)=O)cc1S(=O)(=O)Nc1ccccc1C(=O)NCCc1ccccc1	i	i	i	i	i	nt
Cc1ccnc(NS(=O)(=O)c2ccc(NC(=O)C(C)(C)C)cc2)n1	i	i	i	i	i	nt
Oc1ccc(N=Cc2ccc(-c3cccs3)s2)cc1	i	18.5	42.9	85.6	61.6	i
O=C(NC(=S)NNC(=O)c1cc2ccccc2cc1O)c1ccco1	i	i	i	i	45.4	i
O=C1C=C(O)c2[nH]c(=O)ccc2C1=O	i	i	i	i	46.5	i
CNc1c(NS(=O)(=O)c2ccc(Cl)s2)c(=O)oc2ccccc12	i	i	i	i	128.6	i
CN(C)CCCNc1cc(C(C)(C)C)nc2c(-c3ccc(Cl)cc3)cnn12	i	i	i	i	49.3	69.8
Oc1c(CN2CCCCC2)ccc2cccnc12	i	i	i	i	73.5	69.1
COc1ccc(CC(=O)OCC(=O)Nc2c(C)n(C)n(-c3ccccc3)c2=O)cc1OC	i	i	i	i	i	nt
COc1ccc(C=NNc2nc3ccccc3s2)cc1	i	i	i	i	i	nt
CN(C)c1ccc(NC(=O)Cn2cc3c(n2)CCCC3)cc1	i	i	i	i	43.7	59.4

Screening data: PubChem, The Scripps Research Institute Molecular Screening Center
